Results of several laboratories.
Compare with care: the assays were run in different laboratories.
Organism: Staphylococcus aureus
Read-out: microbial growth

Compound | test | system | conditions | MIC
CC(c1ccc(Cl)c(Cl)c1)n1cnc2cc3c(cc21)CCC3 (centres unmarked) | – | – | – | 3.1 to 6.3 µg/mL
Cc1ccc2nc(-c3c4ccccc4cc4ccccc34)[nH]c2c1 | broth dilution | ATCC43300 MRSA | drug-resistant strain | 128 µg/mL
COC(=O)c1cc(-c2cccc(NC(=O)Nc3ccccc3OC)c2)on1 | broth dilution | ATCC29213 | – | > 64 µg/mL
CN[C@H](CC(C)C)C(=O)N[C@H]1C(=O)N[C@@H](CC(N)=O)C(=O)N[C@H]2C(=O)N[C@H]3C(=O)N[C@H](C(=O)N[C@H](C(=O)O)c4cc(O)cc(O)c4-c4cc3ccc4O)[C@H](O)c3ccc(c(Cl)c3)Oc3cc2cc(c3O[C@@H]2O[C@H](CO)[C@@H](O)[C@H](O)[C@H]2O[C@H]2C[C@](C)(N)[C@H](O)[C@H](C)O2)Oc2ccc(cc2Cl)[C@H]1O | – | ATCC33591 | drug-resistant strain | 1.56 µg/mL
CO/N=C(\C(=O)N[C@@H]1C(=O)N2C(C(=O)O)=C(CSc3nc(=O)c(=O)[nH]n3C)CS[C@H]12)c1csc(N)n1 | – | USA300 | – | 64 µg/mL
CO[C@H]1[C@H](O[C@H]([C@H]2O[C@@H](n3ccc(=O)[nH]c3=O)[C@H](O)[C@@H]2O)[C@H](NCCCNC(=O)[C@@H](NC(=O)[C@@H](NC(=O)N[C@H](C(=O)O)C(C)C)[C@@H]2CCN=C(N)N2)[C@@H](OC(=O)CCCCC(C)C)C(C)C)C(=O)O)O[C@H](CN)[C@H]1O | – | NEWMAN | – | > 32 µg/mL
CC(C)(C)c1cc(NC(=O)Nc2ccc(Oc3ccncc3)cc2)no1 | – | NCTC8325 | – | 100 µM
CN[C@H](CC(C)C)C(=O)N[C@H]1C(=O)N[C@@H](CC(N)=O)C(=O)N[C@H]2C(=O)N[C@H]3C(=O)N[C@H](C(=O)N[C@H](C(=O)O)c4cc(O)cc(O)c4-c4cc3ccc4O)[C@H](O)c3ccc(c(Cl)c3)Oc3cc2cc(c3O[C@@H]2O[C@H](CO)[C@@H](O)[C@H](O)[C@H]2O[C@H]2C[C@](C)(N)[C@H](O)[C@H](C)O2)Oc2ccc(cc2Cl)[C@H]1O | – | MRSA | – | 8 µg/mL
CCOc1ccc(-c2nc3ccc(C)cc3[nH]2)cc1 | broth dilution | ATCC43300 MRSA | drug-resistant strain | 256 µg/mL
COc1ccc(Cc2cnc(N)nc2N)cc1OC | broth dilution | – | – | ~50 µM
Cc1ccc2nc(-c3ccc(N(C)C)cc3)[nH]c2c1 | broth dilution | ATCC43300 MRSA | drug-resistant strain | 128 µg/mL
Cc1ccc2[nH]c3c(c2c1)CCCC3NCCc1ccc(O)cc1 (centres unmarked) | broth dilution | MRSA USA300 | – | 16 µg/mL
CNC(=O)c1cc(Oc2ccc(NC(=O)Nc3cccc(C(F)(F)F)c3)cc2)ccn1 | – | NCTC8325 | – | > 100 µM
CCC1C(=NOCc2cc(-c3ccc(Cl)cc3)no2)CC(c2ccccc2)OC1c1ccccc1 (centres unmarked) | broth dilution | MTCC96 | 24 h | 50 µg/mL
COC(=O)c1cc(-c2cccc(NC(=O)Nc3ccc(C)c(Cl)c3)c2)on1 | broth dilution | ATCC29213 | – | > 64 µg/mL
CCCCCCCCCCCCCCCC(=O)CP(=O)(O)O | – | ATCC33591 MRSA | drug-resistant strain | 100 µg/mL
COC(=O)c1cc(-c2cccc(NC(=S)Nc3ccccc3Cl)c2)on1 | broth dilution | ATCC29213 | – | > 64 µg/mL
CCC(CC)c1cc(CCN2CCCN(Cc3ccc(C(F)(F)F)cc3)CC2)nc(-c2ccncc2)n1 | – | ATCCBAA1720 | drug-resistant strain, clinical isolate | 6 µg/mL
Cc1ccc2[nH]c3c(c2c1)CCCC3NCCc1ccc(Br)cc1 (centres unmarked) | broth dilution | ATCC29213 | – | 4 µg/mL
COC[C@H]1OC(=O)c2coc3c2[C@@]1(C)C1=C(C3=O)[C@@H]2CCC(=O)[C@@]2(C)C[C@H]1OC(C)=O | – | NCTC8325 | – | > 30 µM
CCCCCCCCCCCCCCCC(=O)NS(=O)(=O)Oc1ccc(OC)cc1 | – | ATCC33591 MRSA | drug-resistant strain | > 200 µg/mL
O=[N+]([O-])c1ccc(/C=N/Nc2nc(Nc3ccccc3)nc(Nc3ccccc3)n2)o1 | – | ATCC43300 | – | 2.4 µM
COc1ccc(OS(=O)(=O)NC(=O)CCCCc2ccccc2)cc1 | – | ATCC33591 MRSA | drug-resistant strain | > 200 µg/mL
COC(=O)c1cc(-c2ccc(OC)c(NC(=O)Nc3ccc(Cl)c(Cl)c3)c2)on1 | broth dilution | ATCC29213 | – | > 64 µg/mL

Compound | test | system | conditions | MIC
[H]/N=C(/N)N[C@H]1[C@H](O)[C@@H](O)[C@H](O[C@@H]2O[C@@H](C)[C@](O)(C=O)[C@H]2O[C@@H]2O[C@@H](CO)[C@H](O)[C@@H](O)[C@@H]2NC)[C@@H](N/C(N)=N\[H])[C@@H]1O | – | USA300 | – | 64 µg/mL
C=CCn1c(-c2ccc([N+](=O)[O-])cc2)nc2ccc(C)cc21 | broth dilution | ATCC43300 MRSA | drug-resistant strain | 64 µg/mL
O=C(Nc1ccc(O)cc1)Nc1ccc(Cl)c(C(F)(F)F)c1 | – | NCTC8325 | – | 100 µM
CCCCCCC#Cc1cncc(-c2nnc(Sc3ccc([N+](=O)[O-])cc3[N+](=O)[O-])n2C)c1 | – | MRSA | drug-resistant strain | ≥ 20 µg/mL
O=[N+]([O-])c1ccc(-c2nc3cc(F)ccc3[nH]2)o1 | broth dilution | ATCC700699 MRSA | drug-resistant strain | 4 µg/mL
Clc1ccc(-c2nc3ccccc3[nH]2)c(Cl)c1 | broth dilution | ATCC43300 MRSA | drug-resistant strain | 256 µg/mL
COC(=O)c1cc(-c2cccc(NC(=O)Nc3ccc(Cl)cc3Cl)c2)on1 | broth dilution | ATCC29213 | – | > 64 µg/mL
CCCCCCCC(=O)CP(=O)(O)O | – | ATCC33591 MRSA | drug-resistant strain | 200 µg/mL
Cc1ccc2nc(-c3cccnc3)[nH]c2c1 | broth dilution | ATCC43300 MRSA | drug-resistant strain | 128 µg/mL
CC(=O)Nc1c2sscc-2[nH]c1=O | – | MRSA | drug-resistant strain | 2.5 µM
CCCCCC/C=C\CCCCCCCCCC(=O)NP(=O)(O)O | – | ATCC33591 MRSA | drug-resistant strain | 200 µg/mL
CN[C@H](CC(C)C)C(=O)N[C@H]1C(=O)N[C@@H](CC(N)=O)C(=O)N[C@H]2C(=O)N[C@H]3C(=O)N[C@H](C(=O)N[C@H](C(=O)O)c4cc(O)cc(O)c4-c4cc3ccc4O)[C@H](O)c3ccc(c(Cl)c3)Oc3cc2cc(c3O[C@@H]2O[C@H](CO)[C@@H](O)[C@H](O)[C@H]2O[C@H]2C[C@](C)(N)[C@H](O)[C@H](C)O2)Oc2ccc(cc2Cl)[C@H]1O | broth dilution | ATCC25923 | – | 1 µg/mL
CN[C@H](CC(C)C)C(=O)N[C@H]1C(=O)N[C@@H](CC(N)=O)C(=O)N[C@H]2C(=O)N[C@H]3C(=O)N[C@H](C(=O)N[C@H](C(=O)O)c4cc(O)cc(O)c4-c4cc3ccc4O)[C@H](O)c3ccc(c(Cl)c3)Oc3cc2cc(c3O[C@@H]2O[C@H](CO)[C@@H](O)[C@H](O)[C@H]2O[C@H]2C[C@](C)(N)[C@H](O)[C@H](C)O2)Oc2ccc(cc2Cl)[C@H]1O | broth dilution | 25923 | – | 0.78 µM
CCCCCCCCCCCCCCCC(=O)NP(=O)(O)O | – | ATCC33591 MRSA | drug-resistant strain | 200 µg/mL
COC(=O)c1cc(-c2cccc(NC(=S)Nc3cccc(Br)c3)c2)on1 | broth dilution | ATCC29213 | – | > 64 µg/mL
COC(=O)c1cccc(Oc2ccc(NC(=O)Nc3ccc(Cl)c(C(F)(F)F)c3)cc2)c1 | – | NCTC8325 | – | 0.5 µM
CC1(C)CC[C@]2(C(=O)O)CC[C@]3(C)C(=CC[C@@H]4[C@@]5(C)CC[C@H](O)C(C)(C)[C@@H]5CC[C@]43C)[C@@H]2C1 | – | 252 | – | 256 µg/mL
COC(=O)c1cc(-c2cccc(NC(=O)Nc3cccc(Cl)c3Cl)c2)on1 | broth dilution | ATCC29213 | – | 8 to 16 µg/mL
Oc1cccc(-c2nc3ccccc3[nH]2)c1 | broth dilution | ATCC43300 MRSA | drug-resistant strain | 128 µg/mL
CN(C)[C@@H]1C(O)=C(C(N)=O)C(=O)[C@@]2(O)C(O)=C3C(=O)c4c(O)cccc4[C@@](C)(O)[C@H]3C[C@@H]12 | – | USA300 | – | 256 µg/mL
C=C(NC(=O)C(=C)NC(=O)c1csc(C2=N[C@@H]3c4csc(n4)[C@H]4NC(=O)c5csc(n5)[C@H]([C@](C)(O)[C@@H](C)O)NC(=O)[C@H]5CSC(=N5)/C(=C/C)NC(=O)[C@H]([C@@H](C)O)NC(=O)c5csc(n5)[C@]3(CC2)NC(=O)[C@H](C)NC(=O)C(=C)NC(=O)[C@H](C)NC(=O)[C@H]([C@@H](C)CC)N[C@@H]2C=Cc3c([C@H](C)O)cc(nc3[C@H]2O)C(=O)O[C@@H]4C)n1)C(N)=O | – | MRSA | – | 0.12 µg/mL
Clc1ccccc1-c1nc2ccccc2[nH]1 | broth dilution | ATCC43300 MRSA | drug-resistant strain | 128 µg/mL
COC(=O)c1cc(-c2cccc(NC(=O)Nc3ccc(F)cc3F)c2)on1 | broth dilution | ATCC29213 | – | > 64 µg/mL
